Test results reported in ChEMBL document CHEMBL1139503, “Varenicline: an alpha4beta2 nicotinic receptor partial agonist for smoking cessation” (J Med Chem, 2005).

Legend:
[1] = target: T1, Neuronal acetylcholine receptor; alpha4/beta2 (Homo sapiens) (UniProt P17787+P43681); experiment: Percent antagonist activity against 10 uM nicotine at human nicotinic acetylcholine receptor alpha4-beta2 at 10 uM; assay type: functional
[2] = target: Acetylcholine receptor (Torpedo californica, UniProt P02710+P02712+P02714+P02718); experiment: Inhibition of [125I]alpha-bungarotoxin binding to nicotinic acetylcholine receptor alpha1 beta gamma delta of electroplax; assay type: protein-complex assay
Acetylcholine receptor, sequence (P02710 whole entry): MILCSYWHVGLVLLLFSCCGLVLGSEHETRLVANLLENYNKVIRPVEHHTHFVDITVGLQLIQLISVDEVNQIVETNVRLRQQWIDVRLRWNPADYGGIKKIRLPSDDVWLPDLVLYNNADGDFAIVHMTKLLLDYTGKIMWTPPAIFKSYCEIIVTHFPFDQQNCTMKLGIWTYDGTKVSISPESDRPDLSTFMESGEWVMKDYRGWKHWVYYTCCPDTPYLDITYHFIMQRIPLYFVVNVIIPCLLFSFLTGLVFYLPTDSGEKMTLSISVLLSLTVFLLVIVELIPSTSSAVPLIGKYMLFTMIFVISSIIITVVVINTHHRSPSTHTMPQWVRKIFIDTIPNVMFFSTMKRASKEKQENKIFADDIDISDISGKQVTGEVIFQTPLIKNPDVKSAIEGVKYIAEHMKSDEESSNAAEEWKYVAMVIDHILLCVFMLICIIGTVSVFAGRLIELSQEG
Acetylcholine receptor, sequence (P02712 whole entry): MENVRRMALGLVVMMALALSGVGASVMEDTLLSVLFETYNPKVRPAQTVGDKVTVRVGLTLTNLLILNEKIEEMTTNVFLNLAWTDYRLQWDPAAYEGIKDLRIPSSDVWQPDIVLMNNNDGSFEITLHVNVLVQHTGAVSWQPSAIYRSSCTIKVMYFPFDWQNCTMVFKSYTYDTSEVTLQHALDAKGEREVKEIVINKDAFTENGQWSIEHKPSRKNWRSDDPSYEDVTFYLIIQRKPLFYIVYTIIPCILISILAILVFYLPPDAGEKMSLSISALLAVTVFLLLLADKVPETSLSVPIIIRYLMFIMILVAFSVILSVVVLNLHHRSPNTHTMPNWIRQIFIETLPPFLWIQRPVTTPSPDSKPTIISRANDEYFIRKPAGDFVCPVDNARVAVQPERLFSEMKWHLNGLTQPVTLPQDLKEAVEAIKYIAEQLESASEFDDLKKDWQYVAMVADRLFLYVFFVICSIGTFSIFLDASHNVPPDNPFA
Acetylcholine receptor, sequence (P02718 whole entry): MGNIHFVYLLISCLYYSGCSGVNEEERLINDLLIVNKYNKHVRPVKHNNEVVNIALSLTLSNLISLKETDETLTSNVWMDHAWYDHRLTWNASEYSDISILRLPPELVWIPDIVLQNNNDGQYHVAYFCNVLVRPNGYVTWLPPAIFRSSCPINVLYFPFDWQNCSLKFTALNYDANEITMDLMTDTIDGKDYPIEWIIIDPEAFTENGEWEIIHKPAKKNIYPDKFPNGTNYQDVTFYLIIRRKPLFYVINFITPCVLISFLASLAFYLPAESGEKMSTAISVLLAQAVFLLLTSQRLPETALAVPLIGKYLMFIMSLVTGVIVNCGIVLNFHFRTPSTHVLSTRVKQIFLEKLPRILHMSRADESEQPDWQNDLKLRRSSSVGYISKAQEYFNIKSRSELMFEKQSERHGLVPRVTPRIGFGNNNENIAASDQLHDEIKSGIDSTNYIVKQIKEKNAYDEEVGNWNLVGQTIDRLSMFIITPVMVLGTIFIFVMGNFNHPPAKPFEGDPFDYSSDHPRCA
Acetylcholine receptor, sequence (P02714 whole entry): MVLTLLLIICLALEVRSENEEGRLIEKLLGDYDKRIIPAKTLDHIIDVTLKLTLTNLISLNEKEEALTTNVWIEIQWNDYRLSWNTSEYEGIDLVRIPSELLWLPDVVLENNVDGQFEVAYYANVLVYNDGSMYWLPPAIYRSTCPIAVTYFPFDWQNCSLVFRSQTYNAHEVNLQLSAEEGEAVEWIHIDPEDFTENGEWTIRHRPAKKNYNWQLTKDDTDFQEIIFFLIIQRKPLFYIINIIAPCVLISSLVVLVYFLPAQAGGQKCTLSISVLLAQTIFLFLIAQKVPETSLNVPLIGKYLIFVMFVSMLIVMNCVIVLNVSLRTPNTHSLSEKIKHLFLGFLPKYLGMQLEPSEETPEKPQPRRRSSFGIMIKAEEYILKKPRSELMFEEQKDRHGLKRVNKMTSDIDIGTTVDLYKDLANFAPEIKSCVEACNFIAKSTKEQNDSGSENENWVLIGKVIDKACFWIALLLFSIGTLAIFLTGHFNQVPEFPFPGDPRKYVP
How it was run: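 Competition binding with [125I]-α-bungarotoxin on electroplax membranes; N = 3 determinations.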

[3] = target: T1, Neuronal acetylcholine receptor; alpha4/beta2 (Homo sapiens); experiment: Percent agonist activity relative to 10 uM (-)-nicotine at human nicotinic acetylcholine receptor alpha4-beta2 at 10 uM; assay type: functional
How it was run: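 Electrophysiology in Xenopus oocytes expressing human α4β2 nAChR. Compound applied alone at 10 µM. Current compared with the response to 10 µM (-)-nicotine (chosen over EC50 level to limit desensitization) and expressed as percent; N = 3, SEM ≤10%.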

[4] = target: Neuronal acetylcholine receptor; alpha4/beta2 (Rattus norvegicus, UniProt P09483+P12390); experiment: Inhibition of [3H]nicotine binding to nicotinic acetylcholine receptor alpha4-beta2 of rat cortex
Neuronal acetylcholine receptor; alpha4/beta2, sequence (P09483 whole entry): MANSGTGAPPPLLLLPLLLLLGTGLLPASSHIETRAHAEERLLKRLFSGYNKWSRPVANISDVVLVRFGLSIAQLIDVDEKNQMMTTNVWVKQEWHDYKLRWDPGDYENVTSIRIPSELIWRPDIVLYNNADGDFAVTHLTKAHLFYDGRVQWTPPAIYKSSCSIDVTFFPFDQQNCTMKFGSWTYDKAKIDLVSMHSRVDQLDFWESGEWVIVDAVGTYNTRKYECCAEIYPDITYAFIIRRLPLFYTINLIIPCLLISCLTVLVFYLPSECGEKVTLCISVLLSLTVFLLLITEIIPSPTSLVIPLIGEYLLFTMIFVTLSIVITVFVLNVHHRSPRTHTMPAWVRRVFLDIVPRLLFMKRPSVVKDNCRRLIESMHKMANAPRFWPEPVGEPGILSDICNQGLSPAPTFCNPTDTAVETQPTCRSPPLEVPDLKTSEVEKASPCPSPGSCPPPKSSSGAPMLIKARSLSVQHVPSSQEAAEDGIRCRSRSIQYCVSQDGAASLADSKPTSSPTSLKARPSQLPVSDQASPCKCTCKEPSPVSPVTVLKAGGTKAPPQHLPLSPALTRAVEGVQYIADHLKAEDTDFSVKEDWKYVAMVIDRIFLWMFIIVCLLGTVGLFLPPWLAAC
Neuronal acetylcholine receptor; alpha4/beta2, sequence (P12390 whole entry): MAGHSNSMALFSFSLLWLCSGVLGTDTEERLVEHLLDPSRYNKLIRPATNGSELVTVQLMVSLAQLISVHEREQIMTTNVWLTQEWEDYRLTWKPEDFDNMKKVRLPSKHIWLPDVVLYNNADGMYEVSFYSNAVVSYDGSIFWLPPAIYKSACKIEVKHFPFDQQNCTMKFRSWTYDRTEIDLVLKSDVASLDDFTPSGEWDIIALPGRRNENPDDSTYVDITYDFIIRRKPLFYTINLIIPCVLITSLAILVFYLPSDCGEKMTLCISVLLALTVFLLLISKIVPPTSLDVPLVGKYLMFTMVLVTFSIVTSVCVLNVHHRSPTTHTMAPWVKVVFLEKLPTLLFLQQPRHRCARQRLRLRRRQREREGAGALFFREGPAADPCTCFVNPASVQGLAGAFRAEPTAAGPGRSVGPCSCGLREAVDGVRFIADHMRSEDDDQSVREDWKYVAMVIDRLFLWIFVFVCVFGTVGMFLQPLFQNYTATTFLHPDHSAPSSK
How it was run: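 Radioligand displacement in rat cortex tissue; N = 3 determinations.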

[5] = target: Neuronal acetylcholine receptor subunit alpha-7 (Rattus norvegicus, UniProt Q05941); experiment: Inhibition of [125I]alpha-bungarotoxin binding to nicotinic acetylcholine receptor alpha-7 subunit in rat GH4C1 cells; assay type: cell-based, GH4-C1
Neuronal acetylcholine receptor subunit alpha-7, sequence (Q05941 whole entry): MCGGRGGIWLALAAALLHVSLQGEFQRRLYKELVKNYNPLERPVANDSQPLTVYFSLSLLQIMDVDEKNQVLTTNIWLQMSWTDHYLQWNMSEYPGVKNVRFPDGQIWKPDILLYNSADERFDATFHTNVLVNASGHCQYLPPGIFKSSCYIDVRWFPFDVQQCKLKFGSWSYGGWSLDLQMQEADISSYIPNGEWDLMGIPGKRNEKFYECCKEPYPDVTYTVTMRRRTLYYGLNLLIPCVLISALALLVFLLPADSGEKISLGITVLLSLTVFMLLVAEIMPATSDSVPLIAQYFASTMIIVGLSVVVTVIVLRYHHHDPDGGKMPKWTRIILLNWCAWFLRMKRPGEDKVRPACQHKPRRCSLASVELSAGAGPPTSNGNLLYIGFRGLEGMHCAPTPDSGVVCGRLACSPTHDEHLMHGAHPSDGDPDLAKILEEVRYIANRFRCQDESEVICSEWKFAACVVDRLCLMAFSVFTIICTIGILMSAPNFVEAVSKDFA

[6] = target: Neuronal acetylcholine receptor; alpha3/beta4 (Homo sapiens, UniProt P30926+P32297); experiment: Inhibition of [3H]epibatidine binding to nicotinic acetylcholine receptor alpha3-beta4 of human IMR32 cells; assay type: cell-based, IMR-32
Neuronal acetylcholine receptor; alpha3/beta4, sequence (P30926 whole entry): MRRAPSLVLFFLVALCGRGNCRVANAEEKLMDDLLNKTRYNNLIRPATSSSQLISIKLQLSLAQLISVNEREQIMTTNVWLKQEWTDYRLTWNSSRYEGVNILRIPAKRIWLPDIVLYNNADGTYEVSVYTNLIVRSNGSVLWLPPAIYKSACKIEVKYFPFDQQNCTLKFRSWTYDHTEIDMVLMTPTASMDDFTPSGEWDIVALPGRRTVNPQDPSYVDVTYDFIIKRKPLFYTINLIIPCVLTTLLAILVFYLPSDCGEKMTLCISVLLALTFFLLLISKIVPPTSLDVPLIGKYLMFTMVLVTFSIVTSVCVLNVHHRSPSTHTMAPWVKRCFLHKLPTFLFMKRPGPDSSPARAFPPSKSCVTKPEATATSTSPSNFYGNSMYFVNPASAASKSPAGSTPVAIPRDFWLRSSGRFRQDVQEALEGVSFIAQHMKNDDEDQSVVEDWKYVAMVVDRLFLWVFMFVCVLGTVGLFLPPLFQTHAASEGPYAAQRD
Neuronal acetylcholine receptor; alpha3/beta4, sequence (P32297 whole entry): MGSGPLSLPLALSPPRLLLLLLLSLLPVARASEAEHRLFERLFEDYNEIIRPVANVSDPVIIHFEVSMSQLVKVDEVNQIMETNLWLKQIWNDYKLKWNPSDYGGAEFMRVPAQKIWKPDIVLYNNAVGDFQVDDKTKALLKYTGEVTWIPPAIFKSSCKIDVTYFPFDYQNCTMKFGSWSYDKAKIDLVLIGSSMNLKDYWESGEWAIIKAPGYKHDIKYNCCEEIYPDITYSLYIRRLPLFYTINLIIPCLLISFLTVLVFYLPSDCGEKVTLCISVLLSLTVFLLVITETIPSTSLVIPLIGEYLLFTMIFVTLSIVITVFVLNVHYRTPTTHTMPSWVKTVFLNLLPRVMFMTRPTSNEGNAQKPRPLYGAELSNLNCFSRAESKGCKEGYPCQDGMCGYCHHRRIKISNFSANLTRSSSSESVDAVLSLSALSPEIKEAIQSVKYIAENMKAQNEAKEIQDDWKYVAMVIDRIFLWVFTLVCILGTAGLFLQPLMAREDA
How it was run: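 Displacement of [3H]-epibatidine from IMR32 cell preparations; N = 3 determinations.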

| Compound | inhibition [1] | Ki [2] | Response [3] | Ki [4] | Ki [5] | Ki [6] |
| --- | --- | --- | --- | --- | --- | --- |
| O=[N+]([O-])c1ccc2c(c1)C1CNCC2C1 (racemic) | 20% | 690 nM | 65% | 0.75 nM | 7340 nM | 210 nM |
| O=c1cccc2n1C[C@@H]1CNC[C@H]2C1 (single isomer, unassigned) [CYTISINICLINE] | 30% | 250 nM | 56% | 0.17 nM | 4200 nM | 840 nM |
| CN1CCC[C@H]1c1cccnc1 [NICOTINE] | – | 6270 nM | 100% | – | – | – |
| c1cnc2cc3c(cc2n1)[C@@H]1CNC[C@H]3C1 | 34% | 3540 nM | 68% | 0.06 nM | 322 nM | – |
| c1ccc2c(c1)C1CNCC2C1 | 35% | 370 nM | 0% | 20 nM | > 5000 nM | 2850 nM |
